This passage reports cytotoxicity results from ChEMBL document CHEMBL4513216, “Probing the Open Global Health Chemical Diversity Library for Multistage-Active Starting Points for Next-Generation Antimalarials” (ACS Infect Dis, 2020).

A short description of the data set: Toxicity liver stage against HepG2, at 10uM. Type of data set: cell-based. Details: test concentration 10 uM, cell line HepG2-A16-CD81EGFP. The conditions noted are these: human, HepG2-A16-CD81EGFP cells; read-out: INHIBITION
Put shortly:
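Uninfected HepG2-A16-CD81EGFP cells, 3 × 10^3 per well, 1536-well, plated on prespotted compound at 10 μM final, parasite-free screening media added to match infected plates; puromycin 10 μM positive, DMSO 0.5% negative; run in parallel with 48 h PbLuc assay at 37 °C, 5% CO2; viability by CellTiter-Glo luminescence, normalized to controls.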
Take `CNC(=O)CN1C(=O)CN(C(=O)COC)CCC(OC)c2ccccc21` (stereo not given): the cytotoxicity at 10 µM is -8.12%.
For the compound `Cc1nc2ccn(C(C)C)c(=O)c2cc1C(=O)O`, the cytotoxicity at 10 µM was -43.6%.
The same measure for `CN1C(=O)C2(CC(=O)Nc3[nH]ncc32)c2ccc(F)cc21` (stereo not given): -1.52%; for `O=c1c(NCc2ccco2)c(NCC(O)CN2CCOCC2)c1=O` (stereo not given): -55.8%; for `COCCNCc1cc2c(C)cc(C)cc2n2c(=O)n(C)nc12`: -10.3%.
With `O=C(Cn1c(=O)n(Cc2ccco2)c2ncccc21)NC1CCCC1`, the cytotoxicity at 10 µM is -3.05%.
The same measure for `Cc1cnccc1CN1CC[C@H](Oc2cccc(F)c2)[C@@](C)(O)C1`: -5.55%; for `CN(C)c1ccc(CC2COCCN(Cc3nccn3C)C2)nn1` (stereo not given): -10.2%.
As for `CC(=O)N1CCN(C)CC(COCc2ccccc2)C1` (stereo not given), the cytotoxicity at 10 µM is -4.79%.
Next, `Fc1cccc2c1CCC2NCc1ccc(N2CCOCC2)cc1` (stereo not given): -14.7%; `Cc1ccc(CCCC(=O)N2CC(=O)Nc3cccnc32)s1`: -36.6%; `Cc1cc(NC(N)=O)ccc1OCC(F)(F)F`: -0.883%.
With `Cc1ccc2ncn(CC(O)CN3CCC(C)CC3)c(=O)c2c1` (stereo not given), the cytotoxicity at 10 µM was -0.539%.
Take `Cc1cnn(CC2CCCN2C(=O)Cc2ccc3c(c2)CCO3)c1` (stereo not given): the cytotoxicity at 10 µM was -144%.
Take `CC(C)(C)OCCN(Cc1cccc(O)c1)C1CCC(O)CC1` (stereo not given): the cytotoxicity at 10 µM is 8.22%.
As for `CCn1ccnc1S(=O)(=O)Cc1ccc(C(N)=O)cc1`, the cytotoxicity at 10 µM is -3.8%.
Consider `CC(=O)NCCC(=O)Nc1sccc1C(=O)C(C)(C)C`, for which the cytotoxicity at 10 µM was -46.3%.
The same measure for `CN(C)c1ncc(CNC(=O)Nc2ccccc2F)n1C`: -46.9%.
On to `CN(C)c1ccc(CCCNC(=O)Nc2ccc(C#N)cc2)cc1`, for which the cytotoxicity at 10 µM is -1.14%.
Consider `O=C(c1cccc(F)c1)N1CC[C@@H]2CN(c3ncccn3)CCO[C@@H]2C1`, for which the cytotoxicity at 10 µM is -71.5%.
Consider `CC(C)C1CN(Cc2nccn2C)CCC(=O)N1CC1CC1` (stereo not given), for which the cytotoxicity at 10 µM is -13.7%.
`Cc1ccc(CN(Cc2ccccn2)C(=O)CCC2CCCN(C)C2)s1` (stereo not given): the cytotoxicity at 10 µM turned out to be 18.3%.
Turning to `Cc1cccnc1N1CCN(C(=O)CCc2ccccn2)CC1`, the cytotoxicity at 10 µM is -12.1%.
For `Cc1ccc([C@@H]2CN(C(=O)CCc3ccco3)C[C@H]2N(C)C)cc1`, the cytotoxicity at 10 µM came out at 3.13%.
Next, `CN1CCC(Cc2noc(CC3CC3)n2)CC1`: -9.96%.
Regarding `CSc1ccc(CNC(=O)C2CC(=O)N(C(C)(C)C)C2)cc1` (stereo not given), the cytotoxicity at 10 µM came to 4.69%.
In the case of `COc1ccnc(N2CCC3(CCCN(C(C)C)C3=O)C2)n1` (stereo not given), the cytotoxicity at 10 µM is -8.7%.
Consider `CC(C)Cc1cc(-c2cc(-c3ccc[nH]3)nc(N)c2C#N)n[nH]1`, for which the cytotoxicity at 10 µM came to 14.3%.
Regarding `COc1cc(C)cc(C(C(=O)O)N(C)Cc2cnn(C)c2)c1OC` (stereo not given), the cytotoxicity at 10 µM was found to be 7.87%.
`CC(=O)NCCOc1cccc(Br)c1`: the cytotoxicity at 10 µM was -3.06%.
Regarding `COc1ccc(F)c(-c2cc(O)nc(N)n2)c1`, the cytotoxicity at 10 µM was 2.05%.
In the case of `CN(C)CC1(O)CCN(S(=O)(=O)c2ccc(F)c(F)c2)C1` (stereo not given), the cytotoxicity at 10 µM was -0.954%.
As to `Fc1ccc(-c2nc(CNC3CCc4ncnn4C3)cs2)cc1` (stereo not given), the cytotoxicity at 10 µM is -4.92%.
As for `Cc1cc(NC(=O)NCC(O)c2ccc(F)cc2)n(C)n1` (stereo not given), the cytotoxicity at 10 µM is -2.69%.
The same measure for `COc1cccc(-n2nnc(C(=O)N3CCNC(=O)C3)c2C)c1`: -10.3%; for `CCn1ccnc1CNCC1CCCN1c1cccnn1` (stereo not given): -1.28%; for `CCc1noc(C(C)N2CCOCC2)n1` (stereo not given): -6.5%.
The same measure for `c1ccc2cc(OCCN3CCOC(Cn4cncn4)C3)ccc2c1` (stereo not given): 4.6%; for `Cc1cn2c(n1)CCC(NC(=O)c1cc(C(C)C)no1)C2` (stereo not given): -2.12%.
On to `O=C(Nc1cccnc1)[C@H]1C[C@H]2CN(S(=O)(=O)C3CC3)C[C@@H]1O2`, for which the cytotoxicity at 10 µM was -71.8%.
